Here are results for 14 compounds from PubChem BioAssay.

The nature of assay [1]: reducers of endogenous Her2 protein level, primary screen, SKBR3 breast tumor cells, AlphaScreen, ATP viability (AID 461;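 active means Her2 level under about 52% in both replicate screens, with viability over 70% of control, limit read from the data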;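 on Her2 level: lower value means less Her2 protein in the cells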;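 on viability: percent of carrier control wells set as 100% viability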). The settings on record: 18-24 h, measured here: SKBR3 viability, ATP luminescence, at 10 µM. (In general: Alpha assays give light when donor and acceptor beads are brought close together.)
The target of assay [2] is Receptor tyrosine-protein kinase erbB-2 (Homo sapiens) (UniProt P04626). The description is as above. The settings on record: 18-24 h, at 10 µM, stronger effect = lower value.
Chain of Receptor tyrosine-protein kinase erbB-2 (Homo sapiens) (P04626 whole entry, looked up): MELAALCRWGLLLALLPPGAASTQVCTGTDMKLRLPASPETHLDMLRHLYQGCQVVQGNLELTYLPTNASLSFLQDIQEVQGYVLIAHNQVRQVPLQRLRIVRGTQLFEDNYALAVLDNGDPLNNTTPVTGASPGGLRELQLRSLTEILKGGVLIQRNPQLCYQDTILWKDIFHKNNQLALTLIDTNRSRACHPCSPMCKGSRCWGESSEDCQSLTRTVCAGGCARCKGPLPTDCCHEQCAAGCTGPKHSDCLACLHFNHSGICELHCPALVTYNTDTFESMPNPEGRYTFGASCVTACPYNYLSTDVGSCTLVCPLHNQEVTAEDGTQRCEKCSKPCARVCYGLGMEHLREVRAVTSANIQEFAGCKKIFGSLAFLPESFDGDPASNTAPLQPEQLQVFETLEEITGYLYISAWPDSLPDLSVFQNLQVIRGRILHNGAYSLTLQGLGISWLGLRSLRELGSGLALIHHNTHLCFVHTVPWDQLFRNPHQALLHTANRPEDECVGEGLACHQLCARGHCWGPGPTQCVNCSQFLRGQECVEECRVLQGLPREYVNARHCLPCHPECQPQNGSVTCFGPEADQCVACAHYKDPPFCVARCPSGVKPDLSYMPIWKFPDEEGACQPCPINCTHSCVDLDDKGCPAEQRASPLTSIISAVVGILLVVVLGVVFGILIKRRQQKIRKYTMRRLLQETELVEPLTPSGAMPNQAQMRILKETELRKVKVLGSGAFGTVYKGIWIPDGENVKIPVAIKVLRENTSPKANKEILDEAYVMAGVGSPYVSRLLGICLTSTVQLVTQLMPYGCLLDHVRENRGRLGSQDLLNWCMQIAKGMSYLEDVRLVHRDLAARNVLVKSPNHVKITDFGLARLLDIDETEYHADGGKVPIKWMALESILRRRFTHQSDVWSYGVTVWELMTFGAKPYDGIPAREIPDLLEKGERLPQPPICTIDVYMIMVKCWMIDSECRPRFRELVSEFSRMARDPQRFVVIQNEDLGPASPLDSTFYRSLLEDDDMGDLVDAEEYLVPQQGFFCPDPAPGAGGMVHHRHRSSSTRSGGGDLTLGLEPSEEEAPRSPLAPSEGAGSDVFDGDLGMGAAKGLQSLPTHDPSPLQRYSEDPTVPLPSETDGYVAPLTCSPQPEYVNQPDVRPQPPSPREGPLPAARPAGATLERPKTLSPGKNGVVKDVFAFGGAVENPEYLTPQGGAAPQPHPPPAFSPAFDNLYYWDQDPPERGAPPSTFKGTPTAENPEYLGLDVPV
Assay [3] is described as follows: SK-BR-3 cell growth inhibitors, pilot screen, 24 h, human (AID 572).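 Further: compound exposure lasted between 18 and 24 h rather than exactly 24 h; 100% = carrier-treated control wells.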 The conditions noted are these: SK-BR-3 viability, CellTiter-Glo luminescence, at 10 µM, stronger effect = lower value. (In general: ATP-based viability assays read luminescence as a measure of living cells.)
The nature of assay [4]: HUVEC growth inhibition – cell-based, human, primary screen (AID 575;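 active means viability at or below 30% in both replicate assays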;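 further: 100% = median of untreated cell wells with 0.1% DMSO on each plate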). The conditions noted are these: HUVEC proliferation, CellTiter-Glo luminescence, 72 h; at 10 µM; stronger effect = lower value. The gist of the method:
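material = primary HUVEC, no more than 12 passages | input = 1250 cells per well | controls = vehicle and MePR control wells | measured by = CTG luminescence | times = 72 h compound incubation | format = collagen-coated 384-well format | read-out = % viability vs DMSO wells | doses = single 10 µM dose, 0.1% DMSO, from 5x medium stock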

Assay [5] is described as follows: growth inhibitors of H69AR lung tumor, primary screen, human, duplicate replicates (AID 580;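 active means viability at or under a set limit in both replicates, limit being median viability minus 3 SD, cut at about 48% in these data, passing the limit was not always enough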;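 further: 100% = mean luminescence of untreated wells and 0% = no signal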). The conditions noted are these: H69AR lung tumor cells viability, ATP luminescence, 72 h; at 10 µM; stronger effect = lower value.
Assay [6] in a line: reversal of MRP1-mediated doxorubicin resistance, pilot screen, H69AR cells, doxorubicin co-treatment (AID 601;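 active means viability loss from added drug above about 55%, and viability with drug at most 40%, in both replicates, limit read from the data, passing the limit was not always enough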). The settings on record: CellTiter-Glo, 72 h, at 10 µM; for differential viability (reversal): stronger effect = higher value.
Assay [7] in a line: 384-well plate pilot, post-Golgi transport modulator project, inhibition of yeast transport mutant growth (AID 636; in the data active means inhibition above about 31%). The settings on record: absorbance 615 nm, about 18 h, stronger effect = higher value.
Assay [8] can be described thus: growth suppression of yeast trafficking mutant, preliminary HTS, modulators of trafficking downstream of Golgi apparatus project, 1536-format plate, OD 615 nm (AID 637; in the data active means inhibition above about 30%). The settings on record: yeast transport mutant growth, absorbance 615 nm, 18 h; stronger effect = higher value.
[9] abbreviates: H69AR cells + 2 uM doxorubicin, measured here: viability with 2 uM doxorubicin, stronger effect = lower value.
The mark [10] stands for this setting: H69AR cells, compound alone cytotoxicity.

The source made the active and inactive calls.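 How the source made its calls, unless noted: active means viability at or below 10% of carrier control in both of two separate runs; inconclusive means viability at or below 10% in only one of the two runs; inactive means the rest.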

For the compound `O=C(N1CCCCCC1)N1CCN(S(=O)(=O)N2CCCCC2)CC1`, the viability in assay [1] was 101%; in assay [3], 101% (inactive); in assay [4] it was 99.5% (inactive); in assay [5], 94% (inactive); in assay [6] (setting [9]), 99.7%; in assay [6] (setting [10]), 94%. Besides, in assay [2], the Her2 level was 91.5% (inactive). In addition, the differential viability (reversal) in assay [6] (H69AR cells + 2 uM doxorubicin) is -5.71% (inactive). The results for the inhibition in assay [7] and in assay [8] were -2.76% (inactive) and -2.26% (inactive), respectively.
As to `COc1cccc(OCc2nc3ccccc3[nH]2)c1`, the viability in assay [1] is 86.5%; in assay [3], 86.5% (inactive); in assay [4], 101% (inactive); in assay [5], 95.8% (inactive); in assay [6] (setting [9]), 88.3%; in assay [6] (setting [10]), 95.8%. Further, the Her2 level in assay [2] was 110% (inactive). Also, the differential viability (reversal) in assay [6] (H69AR cells + 2 uM doxorubicin) is 7.5% (inactive). In addition, the inhibition in assay [7] was -0.51% (inactive); in assay [8] it was -5% (inactive).
For the compound `CCOC(=O)c1ccccc1NC(=O)CSc1nnc(COc2ccccc2C)n1C`, the viability in assay [1] is 63%; in assay [3], 63% (inactive); in assay [4], 82.6% (inactive); in assay [5], 78.7% (inactive); in assay [6] (setting [9]), 73%; in assay [6] (setting [10]), 78.7%. Besides, in assay [2], the Her2 level is 89% (inactive). In addition, in assay [6] (H69AR cells + 2 uM doxorubicin), the differential viability (reversal) was 5.67% (inactive). Besides, the inhibition in assay [7] is -3.08% (inactive); in assay [8], -9.17% (inactive).
Consider `COCCn1c(C23CC4CC(CC(C4)C2)C3)n[nH]c1=S`, for which the viability was 90% in assay [1]; 90% (inactive) in assay [3]; 79.5% (inactive) in assay [4]; 77.2% (inactive) in assay [5]; 75.6% in assay [6] (setting [9]); 77.2% in assay [6] (setting [10]). For the same compound, in assay [2], the Her2 level is 94.5% (inactive). For the same compound, the differential viability (reversal) in assay [6] (H69AR cells + 2 uM doxorubicin) is 1.57% (inactive). Moreover, the figures for the inhibition in assay [7] and in assay [8] were -2.34% (inactive) and 1.33% (inactive), respectively.
Regarding `COCCN1CCN(c2c(C)c(C)nc3cc(-c4cccc(OC)c4)nn23)CC1`, the viability in assay [1] was 100%; in assay [3], 100% (inactive); in assay [4], 91.1% (inactive); in assay [5], 95.4% (inactive); in assay [6] (setting [9]), 82.7%; in assay [6] (setting [10]), 95.4%. The Her2 level in assay [2] was 83.5% (inactive). The differential viability (reversal) in assay [6] (H69AR cells + 2 uM doxorubicin) is 12.7% (inactive). Moreover, the inhibition in assay [7] was -5.45% (inactive); in assay [8], -1.43% (inactive).
With `COc1ccc(Oc2c(C)oc3cc(OC(=O)N4CCOCC4)ccc3c2=O)cc1`, the viability was 91% in assay [1]; 91% (inactive) in assay [3]; 105% (inactive) in assay [4]; 101% (inactive) in assay [5]; 101% in assay [6] (setting [9]); 101% in assay [6] (setting [10]). The Her2 level in assay [2] was 99% (inactive). Also, in assay [6] (H69AR cells + 2 uM doxorubicin), the differential viability (reversal) is -0.51% (inactive). The inhibition in assay [7] is -5.6% (inactive); in assay [8] it was -5.08% (inactive).
Consider `COc1ccc(C(=O)NCCn2ccc3ccccc32)cc1`, for which the viability in assay [1] is 126%; in assay [3], 126% (inactive); in assay [4], 111% (inactive); in assay [5], 92.5% (inactive); in assay [6] (setting [9]), 84%; in assay [6] (setting [10]), 92.5%. Further, in assay [2], the Her2 level was 97% (inactive). The differential viability (reversal) in assay [6] (H69AR cells + 2 uM doxorubicin) was 8.59% (inactive). For the same compound, the inhibition is -5.6% (inactive) in assay [7] and 0.16% (inactive) in assay [8].
For `Cc1occc1C(=O)Nc1ccccc1NC(=O)c1ccoc1C`, the viability in assay [1] is 96.5%; in assay [3], 96.5% (inactive); in assay [4] it was 90.9% (inactive); in assay [5] it was 100% (inactive); in assay [6] (setting [9]), 92%; in assay [6] (setting [10]) it was 100%. For the same compound, the Her2 level in assay [2] is 101% (inactive). The differential viability (reversal) in assay [6] (H69AR cells + 2 uM doxorubicin) was 8.43% (inactive). For the same compound, the inhibition was -4.67% (inactive) in assay [7] and 0.48% (inactive) in assay [8].
On to `Cc1nc2ccccc2c(=O)n1/N=C/c1ccncc1`, for which the viability in assay [1] was 95%; in assay [3] it was 95% (inactive); in assay [4], 105% (inactive); in assay [5], 103% (inactive); in assay [6] (setting [9]), 91.1%; in assay [6] (setting [10]), 103%. In assay [2], the Her2 level is 99.5% (inactive). Also, the differential viability (reversal) in assay [6] (H69AR cells + 2 uM doxorubicin) was 12.4% (inactive). For the same compound, the figures for the inhibition in assay [7] and in assay [8] were -6.13% (inactive) and -1.94% (inactive), respectively.
Turning to `COCc1cc(C)nc(SCC(=O)Nc2cccc(C)c2C)c1C#N`, the viability in assay [1] is 103%; in assay [3], 103% (inactive); in assay [4], 82.3% (inactive); in assay [5], 94.4% (inactive); in assay [6] (setting [9]), 82.5%; in assay [6] (setting [10]) it was 94.4%. For the same compound, the Her2 level in assay [2] is 95.5% (inactive). In assay [6] (H69AR cells + 2 uM doxorubicin), the differential viability (reversal) is 11.9% (inactive). The inhibition was -3.16% (inactive) in assay [7] and -0.48% (inactive) in assay [8].
Regarding `Cc1cc(NC(=O)CSc2ccc3nnc(-c4cccc(F)c4)n3n2)no1`, the viability in assay [1] was 108%; in assay [3] it was 108% (inactive); in assay [4] it was 103% (inactive); in assay [5], 94.6% (inactive); in assay [6] (setting [9]) it was 86.4%; in assay [6] (setting [10]) it was 94.6%. Besides, in assay [2], the Her2 level is 102% (inactive). In assay [6] (H69AR cells + 2 uM doxorubicin), the differential viability (reversal) was 8.17% (inactive). For the same compound, the figures for the inhibition in assay [7] and in assay [8] were -4.19% (inactive) and -4.17% (inactive), respectively.
For `Cc1cc(NC(=O)Cn2cnc3c2c(=O)n(C)c(=O)n3C)n(-c2ccccc2)n1`, the viability in assay [1] was 116%; in assay [3], 116% (inactive); in assay [4] it was 117% (inactive); in assay [5] it was 108% (inactive); in assay [6] (setting [9]), 99.3%; in assay [6] (setting [10]) it was 108%. For the same compound, the Her2 level in assay [2] is 93% (inactive). Moreover, in assay [6] (H69AR cells + 2 uM doxorubicin), the differential viability (reversal) was 8.22% (inactive). Besides, the results for the inhibition in assay [7] and in assay [8] were -7.97% (inactive) and 0.83% (inactive), respectively.
Regarding `O=C(COC(=O)c1ccccc1O)Nc1ccc(OC(F)F)cc1`, the viability was 78% in assay [1]; 78% (inactive) in assay [3]; 93.7% (inactive) in assay [4]; 93.2% (inactive) in assay [5]; 90.5% in assay [6] (setting [9]); 93.2% in assay [6] (setting [10]). Also, the Her2 level in assay [2] was 123% (inactive). Moreover, the differential viability (reversal) in assay [6] (H69AR cells + 2 uM doxorubicin) was 2.67% (inactive). Besides, the inhibition in assay [7] was 5.14% (inactive); in assay [8], 32.4% (active).
For `CCOC(=O)CSc1nc2c(c(-c3ccc(C)o3)c1C#N)CCCC2`, the viability was 89.5% in assay [1]; 89.5% (inactive) in assay [3]; 65.8% (inactive) in assay [4]; 73.8% (inactive) in assay [5]; 67% in assay [6] (setting [9]); 73.8% in assay [6] (setting [10]). Also, the Her2 level in assay [2] is 88.5% (inactive). Besides, the differential viability (reversal) in assay [6] (H69AR cells + 2 uM doxorubicin) was 6.76% (inactive). Further, the inhibition in assay [7] was 0.26% (inactive); in assay [8] it was -2.46% (inactive).

One may read the viability as a read-out of living cells in per cent, often relative to untreated cells. A word on the inhibition: it is the relative decrease from the control value, in per cent.
